Assay results as given in ChEMBL document CHEMBL2390941 (Bioorg Med Chem Lett, 2013).
Converted amounts (≈) assume the structure as drawn. The source made the active and inactive calls. No cut-off for these calls is given here.

Key:
[1] = molecular target: T1, Enoyl-acyl carrier reductase (Toxoplasma gondii, UniProt Q6UCJ9); assay: Inhibition of Toxoplasma gondii enoyl acyl-carrier protein reductase
T1 sequence (Q6UCJ9 whole entry): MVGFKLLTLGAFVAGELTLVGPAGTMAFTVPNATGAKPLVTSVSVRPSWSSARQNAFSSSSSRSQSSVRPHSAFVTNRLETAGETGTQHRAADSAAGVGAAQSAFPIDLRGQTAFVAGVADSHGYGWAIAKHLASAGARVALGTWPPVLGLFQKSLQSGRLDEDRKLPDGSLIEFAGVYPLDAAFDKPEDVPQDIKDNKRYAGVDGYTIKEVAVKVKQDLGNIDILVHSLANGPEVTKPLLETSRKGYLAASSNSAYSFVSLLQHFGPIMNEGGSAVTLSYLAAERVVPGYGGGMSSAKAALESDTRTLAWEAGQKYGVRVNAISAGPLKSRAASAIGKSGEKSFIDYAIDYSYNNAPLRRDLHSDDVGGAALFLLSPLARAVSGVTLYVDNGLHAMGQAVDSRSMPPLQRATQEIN

[2] = test system: HFF; assay: Cytotoxicity against HFF after 72 hrs by WST-1 assay; type: cell-based; details: human
Summary of the method: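 Uninfected human foreskin fibroblast host cells were incubated with compounds for 72 h. Viability was then assessed by WST-1 staining. The effect of DMSO levels in the culture medium was assessed alongside.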

[3] = test system: Plasmodium falciparum; assay: Antiplasmodial activity against blood stage of drug-sensitive Plasmodium falciparum D6; type: functional
Summary of the method: (§1)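 Blood-stage parasites tested in a dose-response growth inhibition assay; values reported in ng/ml.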

[4] = molecular target: T2, Enoyl-acyl carrier reductase (Toxoplasma gondii) (UniProt Q6UCJ9); assay: Inhibition of Toxoplasma gondii enoyl acyl-carrier protein reductase at 1 uM
T2 sequence (whole entry): T1 sequence (Q6UCJ9 whole entry)

[5] = test system: Toxoplasma gondii; assay: Antiparasitic activity against tachyzoite of Toxoplasma gondii RH expressing yellow fluorescent protein infected in human foreskin fibroblasts after 72 hrs by fluorescence assay
[6] = test system: Plasmodium falciparum; assay: Antiplasmodial activity against blood stage of drug-resistant Plasmodium falciparum TM91C235; type: functional; summary of the method: as §1
[7] = test system: Toxoplasma gondii; assay: Antiparasitic activity against tachyzoite of Toxoplasma gondii RH expressing yellow fluorescent protein infected in human foreskin fibroblasts after 72 hrs by bacterial beta-galactosidase reporter gene assay; type: functional

| SMILES | IC50 [1] [nM] | Activity [2] [µM] | Activity [3] | inhibition [4] [%] | MIC50 [5] [µM] | Activity [6] | MIC50 [7] [µM] |
| --- | --- | --- | --- | --- | --- | --- | --- |
| CCCc1cc(-c2ccc(Oc3ccc(CNC(=O)c4cc(C)on4)cc3O)c(Cl)c2)no1 | 137 | > 10 | >10000 ng/mL | 89 | 4 (≈ 1.87 µg/mL) | – | – |
| Oc1cc(Cl)ccc1Oc1ccc(Cl)cc1Cl [TRICLOSAN] | – | > 10 | inactive | 98 | 5 (≈ 1.45 µg/mL) | inactive | – |
| CCCc1cc(-c2ccc(Oc3ccc(C#N)cc3O)c(Cl)c2)no1 | 29 | > 10 | > 2440 ng/mL | 94 | – | inactive | 4 (≈ 1.42 µg/mL) |
| N#Cc1ccc(Oc2ccc(-c3cc(CCO)on3)cc2Cl)c(O)c1 | 34 | > 10 | >10000 ng/mL | 94 | – | – | 8 (≈ 2.85 µg/mL) |
| Cc1cc(C(=O)NCc2ccc(Oc3ccc(Cl)cc3Cl)c(O)c2)no1 | 19 | – | – | – | – | – | – |
